Results on 5 molecules are retold here after publication PMC4156448 (Memórias do Instituto Oswaldo Cruz, 2014).

Data set [1] deals with Plasmodium berghei (NK65). The experiment in a line: Antimalarial suppressive test against Plasmodium berghei in mice. Format: in vivo. The note with it: P. berghei; for Inhibition of parasitaemia at days after parasite inoculation (%) Fifth: day 5; for Inhibition of parasitaemia at days after parasite inoculation (%) Ninth: day 9. A digest of the protocol: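 Oral 4-day-type suppressive test, run once. P. berghei NK65 (chloroquine-sensitive) blood stages kept at -70 °C and passaged weekly in outbred Swiss mice. Adult female mice (20 ± 2 g) received 1 × 10^5 infected erythrocytes and were randomised into groups of three 24 h later. […] Parasitaemia was read on Giemsa-stained tail-blood smears on days 5 and 9, as inhibition versus untreated mice (100%).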

Data set [2] concerns normal monkey kidney cells (BGM). The experiment in a line: Cytotoxicity MTT assay, BGM cells. Format: cell-based. The following applies: for BGM MLD50: BGM cells, 24 h, MTT, unit only from tested concentrations.
The test system of data set [3] is human hepatocellular liver carcinoma cell line (HepG2). The experiment in a line: Cytotoxicity MTT assay, HepG2 cells. Format: cell-based. The following applies: 24 h, unit only from tested concentrations.
In data set [4] the test system is Plasmodium falciparum W2 clone (chloroquine-resistant). In words: In vitro activity against P. falciparum blood-stage parasites, anti-HRPII test. The following applies: classified by IC50. Format: cell-based.
Setting [5] is: chloroquine 20 mg/kg, listed as chloroquine.
The mark [6] stands for this setting: oral 100 mg/kg for three consecutive days.

Consider `CCN(CC)CCCC(C)Nc1ccnc2cc(Cl)ccc12` (stereo not shown) [Chloroquine], for which, in data set [1] (chloroquine 20 mg/kg), the Activity result is reported as “Cure”, the “Inhibition of parasitaemia at days after parasite inoculation (%) Fifth” value is 100% and the “Inhibition of parasitaemia at days after parasite inoculation (%) Ninth” value came to 100%. In data set [1] (setting [5]), the Activity result is “clearing parasitaemia” and the survival of mice result is on record as “maintaining survival of the mice”.
Turning to `CC(C)=CCC1=C(O)C(=O)c2ccccc2C1=O` [Compound 10, Lapachol], the “BGM MLD50” value in data set [2] was 1,785.1 ± 888.3 µM. For the same molecule, the “HepG2 MLD50” value in data set [3] is 1,491.7 ± 321.4 µM.
Consider `CC(C)=CC1=C(O)C(=O)c2ccccc2C1=O` [Compound 11, Nor-lapachol], for which, in data set [1] (oral 100 mg/kg), the “in vivo activity class” value is “inactive”. Also, in data set [1] (setting [6]), the “Inhibition of parasitaemia at days after parasite inoculation (%) Fifth” value turned out to be 21% and the “Inhibition of parasitaemia at days after parasite inoculation (%) Ninth” value is given as 21%. The “in vitro activity class against P. falciparum” value in data set [4] is “partially active (those with IC50 values between 5-30 µM were considered partially active)”. Besides, in data set [2], the “BGM MLD50” value is recorded as 1,608.8 ± 221.8 µM. For the same molecule, the “HepG2 MLD50” value in data set [3] is 1,698.6 ± 94.8 µM.
As to `CC(C)/C=C/C1=C(O)C(=O)c2ccccc2C1=O` [Compound 12, Iso-lapachol], the “in vitro activity class against P. falciparum” value in data set [4] was “partially active (those with IC50 values between 5-30 µM were considered partially active)”. In addition, the “BGM MLD50” value in data set [2] is listed as 1,388.9 ± 592.5 µM. Moreover, the “difference in cytotoxicity between HepG2 and BGM cells” value in data set [2] (HepG2 versus BGM) is on record as “near two-fold increase”. The “HepG2 MLD50” value in data set [3] is ≥ 4,127.6 µM.
In the case of `CC1=C(O)C(=O)c2ccccc2C1=O` [Compound 13, 2-hydroxy-3-methyl-1,4-naphthoquinone], in data set [2], the “BGM MLD50” value is listed as ≥ 5,314.1 µM. In data set [3], the “HepG2 MLD50” value is recorded as 5,308.2 ± 8.3 µM.
